According to ChEMBL document CHEMBL2380254, “Optimization of tocotrienols as antiproliferative and antimigratory leads” (Eur J Med Chem, 2013):

Experiments:
Assay type in all cases: functional
[1] = system: NCI-H23; experiment: Growth inhibition of human NCI-H23 cells assessed as cell growth at 10 uM after 48 hrs by sulforhodamine B assay; conditions: NCI-H23, 48 h, read-out: Activity
Outline: (§1)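 Single-dose NCI-60 screen: adherent cells in RPMI 1640 with 5% FBS were exposed to 10 µM for 48 h at 37 °C after a 24 h preincubation. They were fixed in situ with cold TCA (10% final), stained with 0.4% SRB in 1% acetic acid, solubilized in 10 mM Tris base, and read at 515 nm. Percent growth was taken relative to time-zero and control plates.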

[2] = system: OVCAR-3; experiment: Growth inhibition of human OVCAR3 cells after 48 hrs by sulforhodamine B assay; conditions: OVCAR-3, 48 h
Outline: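 NCI-60 panel cells grown in RPMI 1640 with 5% FBS and 2 mM L-glutamine, seeded at 5000–40,000 cells/well and preincubated 24 h. Five 10-fold dilutions (0.001–100 µM) from DMSO stocks were added for 48 h at 37 °C. Adherent cells were fixed with cold TCA (10% final) for 60 min at 4 °C, stained with 0.4% SRB, and read at 515 nm. GI50 was set where 100×(T−T0)/(C−T0)=50.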

[3] = system: A549; experiment: Growth inhibition of human A549/ATCC cells after 48 hrs by sulforhodamine B assay; conditions: A549, 48 h
Outline: (§2)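 NCI-60 screen: cells in RPMI 1640 with 5% FBS and 2 mM glutamine, 5000–40,000 cells/well, preincubated 24 h. Five concentrations (10-fold dilutions; 100 to 0.001 µM) applied for 48 h at 37 °C. TCA fixation, SRB stain, absorbance at 515 nm. Time-zero plates included; GI50 where 100×(T−T0)/(C−T0)=50.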

[4] = system: HCT-116; experiment: Growth inhibition of human HCT116 cells after 48 hrs by sulforhodamine B assay; conditions: HCT-116, 48 h; outline: as §2
[5] = system: TK-10; experiment: Growth inhibition of human TK10 cells after 48 hrs by sulforhodamine B assay; conditions: TK-10, 48 h
Outline: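 NCI-60 five-dose screen. Cells were grown in RPMI 1640 with 5% FBS and 2 mM L-glutamine, plated at 5000–40,000 cells/well and incubated 24 h before dosing, with T0 plates TCA-fixed. DMSO stocks were diluted to doses of […] and exposed 48 h at 37 °C, 5% CO2. Cells were fixed with cold TCA (final 10%, 60 min, 4 °C), stained with 0.4% SRB in 1% acetic acid for 10 min, solubilized in 10 mM trizma base and read at 515 nm. GI50 is where 100×(T−T0)/(C−T0)=50.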

[6] = system: IGROV-1; experiment: Growth inhibition of human IGROV1 cells after 48 hrs by sulforhodamine B assay; conditions: IGROV-1, 48 h; outline: as §2
[7] = system: BT-549; experiment: Growth inhibition of human BT549 cells assessed as cell growth at 10 uM after 48 hrs by sulforhodamine B assay; conditions: BT-549, 48 h, read-out: Activity
Outline: (§3)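 NCI-60 single-dose screen at 10 µM: cells in RPMI 1640 with 5% FBS, preincubated 24 h, then exposed 48 h at 37 °C. TCA fixation (16% final for suspension cells), SRB staining, absorbance 515 nm. Percent growth relative to time-zero and untreated control plates; negative values indicate cell kill.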

[8] = system: COLO 205; experiment: Growth inhibition of human COLO205 cells after 48 hrs by sulforhodamine B assay; conditions: COLO 205, 48 h; outline: as §2
[9] = system: SW-620; experiment: Growth inhibition of human SW620 cells assessed as cell growth at 10 uM after 48 hrs by sulforhodamine B assay; conditions: SW-620, 48 h, read-out: Activity
Outline: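 Single-dose NCI-60 test at 10 µM. Cells were grown in RPMI 1640 with 5% FBS and 2 mM L-glutamine, preincubated 24 h, with T0 plates TCA-fixed. Exposure was 48 h at 37 °C, 5% CO2. Cells were fixed with cold TCA (final 10%, 4 °C, 60 min), stained with SRB and read at 515 nm. Percent growth was taken relative to T0 and untreated control; negative values denote cell kill.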

[10] = Growth inhibition of human HCC2998 cells assessed as cell growth at 10 uM after 48 hrs by sulforhodamine B assay; conditions: HCC 2998, 48 h, read-out: Activity; outline: as §3
[11] = system: OVCAR-4; experiment: Growth inhibition of human OVCAR4 cells assessed as cell growth at 10 uM after 48 hrs by sulforhodamine B assay; conditions: OVCAR-4, 48 h, read-out: Activity; outline: as §1
[12] = system: LOX IMVI; experiment: Growth inhibition of human LOXIMVI cells after 48 hrs by sulforhodamine B assay; outline: as §2
[13] = system: HCT-15; experiment: Growth inhibition of human HCT15 cells assessed as cell growth at 10 uM after 48 hrs by sulforhodamine B assay; conditions: HCT-15, 48 h, read-out: Activity; outline: as §3
[14] = system: SR; experiment: Growth inhibition of human SR cells assessed as cell growth at 10 uM after 48 hrs by sulforhodamine B assay; conditions: read-out: Activity
Outline: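 Suspension line in RPMI 1640 with 5% FBS, single 10 µM dose for 48 h. Settled cells were fixed with TCA (final 16%), then SRB-stained and read at 515 nm. Percent growth was taken versus T0 and control; negative values denote cytotoxicity.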

[15] = system: MDA-MB-231; experiment: Growth inhibition of human MDA-MB-231 cells assessed as cell growth at 10 uM after 48 hrs by sulforhodamine B assay; conditions: MDA-MB-231, 48 h, read-out: Activity; outline: as §1
[16] = system: OVCAR-8; experiment: Growth inhibition of human OVCAR8 cells assessed as cell growth at 10 uM after 48 hrs by sulforhodamine B assay; conditions: OVCAR-8, 48 h, read-out: Activity; outline: as §1
[17] = system: CAKI-1; experiment: Growth inhibition of human CAKI-1 cells assessed as cell growth at 10 uM after 48 hrs by sulforhodamine B assay; conditions: CAKI-1, 48 h, read-out: Activity; outline: as §3
[18] = system: CCRF-CEM; experiment: Growth inhibition of human CCRF-CEM cells assessed as cell growth at 10 uM after 48 hrs by sulforhodamine B assay; conditions: read-out: Activity; outline: as §3
[19] = system: SK-MEL-5; experiment: Growth inhibition of human SK-MEL-5 cells assessed as cell growth at 10 uM after 48 hrs by sulforhodamine B assay; conditions: SK-MEL-5, 48 h, read-out: Activity; outline: as §1
[20] = system: HOP-92; experiment: Growth inhibition of human HOP92 cells assessed as cell growth at 10 uM after 48 hrs by sulforhodamine B assay; conditions: HOP-92, 48 h, read-out: Activity; outline: as §3
[21] = system: SK-MEL-2; experiment: Growth inhibition of human SK-MEL-2 cells assessed as cell growth at 10 uM after 48 hrs by sulforhodamine B assay; conditions: SK-MEL-2, 48 h, read-out: Activity; outline: as §1
[22] = system: DU-145; experiment: Growth inhibition of human DU145 cells after 48 hrs by sulforhodamine B assay; conditions: DU-145, 48 h; outline: as §2
[23] = system: KM12; experiment: Growth inhibition of human KM12 cells after 48 hrs by sulforhodamine B assay; conditions: KM12, 48 h; outline: as §2
[24] = system: RXF 393; experiment: Growth inhibition of human RXF393 cells assessed as cell growth at 10 uM after 48 hrs by sulforhodamine B assay; conditions: RXF 393, 48 h, read-out: Activity; outline: as §1

## CC(C)=CCC/C(C)=C/CC/C(C)=C/CC[C@]1(C)CCc2c3c(c(C)c(C)c2O1)OCN(CCCCCO)C3
[1]
  growth at 10 µM: 94.5%
[2]
  GI50: 6.71 µM
[3]
  GI50: 6.19 µM
[4]
  GI50: 5.25 µM
[5]
  GI50: 5.98 µM
[6]
  GI50: 6.18 µM
[7]
  growth at 10 µM: 114%
[8]
  GI50: 3.39 µM
[9]
  growth at 10 µM: -18.6%
[10]
  growth at 10 µM: 60.8%
[11]
  growth at 10 µM: 93.1%
[12]
  GI50: 6.07 µM
[13]
  growth at 10 µM: 105%
[14]
  growth at 10 µM: -44.4%
[15]
  growth at 10 µM: 55%
[16]
  growth at 10 µM: 69%
[17]
  growth at 10 µM: 70%
[18]
  growth at 10 µM: 54.9%
[19]
  growth at 10 µM: 108%
[20]
  growth at 10 µM: 63.4%
[21]
  growth at 10 µM: 107%
[22]
  GI50: 6.28 µM
[23]
  GI50: 7.41 µM

## CC(C)=CCC/C(C)=C/CC/C(C)=C/CC[C@]1(C)CCc2c3c(c(C)c(C)c2O1)OCN(CCCCO)C3
[1]
  growth at 10 µM: 93.5%
[2]
  GI50: 3.85 µM
[3]
  GI50: 3.3 µM
[4]
  GI50: 2 µM
[5]
  GI50: > 10 µM
[6]
  GI50: 6.53 µM
[7]
  growth at 10 µM: 104%
[24]
  growth at 10 µM: 78.2%
[8]
  GI50: 2.09 µM
[9]
  growth at 10 µM: -16.1%
[10]
  growth at 10 µM: -61.8%
[11]
  growth at 10 µM: 77.5%
[12]
  GI50: 2.22 µM
[14]
  growth at 10 µM: -11.1%
[15]
  growth at 10 µM: 37.9%
[16]
  growth at 10 µM: 87.3%
[17]
  growth at 10 µM: 70.1%
[18]
  growth at 10 µM: 39.9%
[19]
  growth at 10 µM: 91%
[21]
  growth at 10 µM: 95.8%
[22]
  GI50: 6.55 µM
[23]
  GI50: 1.94 µM

## CC(C)=CCC/C(C)=C/CC/C(C)=C/CC[C@]1(C)CCc2c3c(cc(C)c2O1)OCN(CCc1ccc(O)cc1)C3
[1]
  growth at 10 µM: 27.2%
[2]
  GI50: 3.56 µM
[3]
  GI50: 6.09 µM
[4]
  GI50: 3.88 µM
[5]
  GI50: 5.56 µM
[6]
  GI50: 4.34 µM
[7]
  growth at 10 µM: 105%
[8]
  GI50: 0.958 µM
[9]
  growth at 10 µM: -95.2%
[10]
  growth at 10 µM: -84.7%
[11]
  growth at 10 µM: 3.53%
[12]
  GI50: 2.09 µM
[13]
  growth at 10 µM: 80.4%
[14]
  growth at 10 µM: 1.96%
[15]
  growth at 10 µM: 46.9%
[16]
  growth at 10 µM: -74.3%
[17]
  growth at 10 µM: 70.3%
[18]
  growth at 10 µM: 2.75%
[19]
  growth at 10 µM: 73.8%
[20]
  growth at 10 µM: 69.1%
[21]
  growth at 10 µM: 116%
[22]
  GI50: 5.75 µM
[23]
  GI50: 1.6 µM

## CC(C)=CCC/C(C)=C/CC/C(C)=C/CC[C@]1(C)CCc2c3c(cc(C)c2O1)OCN(CCCCCO)C3
[1]
  growth at 10 µM: 92.9%
[2]
  GI50: 6.71 µM
[3]
  GI50: 6.19 µM
[4]
  GI50: 5.25 µM
[5]
  GI50: 5.98 µM
[6]
  GI50: 6.18 µM
[7]
  growth at 10 µM: 110%
[8]
  GI50: 3.39 µM
[9]
  growth at 10 µM: -83.7%
[10]
  growth at 10 µM: -48.5%
[11]
  growth at 10 µM: 43.3%
[12]
  GI50: 6.07 µM
[13]
  growth at 10 µM: 62.3%
[14]
  growth at 10 µM: -16.9%
[15]
  growth at 10 µM: 46.1%
[16]
  growth at 10 µM: -18.9%
[17]
  growth at 10 µM: 74.4%
[18]
  growth at 10 µM: 38.4%
[19]
  growth at 10 µM: 83.9%
[20]
  growth at 10 µM: 62.3%
[21]
  growth at 10 µM: 117%
[22]
  GI50: 6.28 µM
[23]
  GI50: 7.41 µM

## COc1ccc(CCN2COc3cc(C)c4c(c3C2)CC[C@@](C)(CC/C=C(\C)CC/C=C(\C)CCC=C(C)C)O4)cc1OC
[1]
  growth at 10 µM: 50.7%
[2]
  GI50: 2 µM
[3]
  GI50: 1.9 µM
[4]
  GI50: 1.76 µM
[5]
  GI50: 3.08 µM
[6]
  GI50: 2.08 µM
[7]
  growth at 10 µM: 105%
[8]
  GI50: 1.79 µM
[9]
  growth at 10 µM: -98.1%
[10]
  growth at 10 µM: -87.2%
[11]
  growth at 10 µM: 40.1%
[12]
  GI50: 1.77 µM
[13]
  growth at 10 µM: 57.4%
[14]
  growth at 10 µM: 4.1%
[15]
  growth at 10 µM: 13.2%
[16]
  growth at 10 µM: -70.7%
[17]
  growth at 10 µM: 79.8%
[18]
  growth at 10 µM: 0.64%
[19]
  growth at 10 µM: 90%
[20]
  growth at 10 µM: 32.7%
[21]
  growth at 10 µM: 86.4%
[22]
  GI50: 1.94 µM
[23]
  GI50: 2.07 µM
